How the values were obtained:
Rattus norvegicus = species on record: Rattus norvegicus; experiment: Selectivity index, ratio of IC50 for partially purified Fischer-344 rat kidney ALR1 to IC50 for partially purified Fischer-344 rat lens ALR2; conditions: Lens of camera-type eye
[1] = biological target: Aldo-keto reductase family 1 member A1 (Rattus norvegicus, UniProt P51635); experiment: Inhibition of partially purified Fischer-344 rat kidney ALR1 using D,L-glycuronate as substrate assessed as NADPH consumption by spectrophotometry
Aldo-keto reductase family 1 member A1, sequence (P51635 whole entry, looked up): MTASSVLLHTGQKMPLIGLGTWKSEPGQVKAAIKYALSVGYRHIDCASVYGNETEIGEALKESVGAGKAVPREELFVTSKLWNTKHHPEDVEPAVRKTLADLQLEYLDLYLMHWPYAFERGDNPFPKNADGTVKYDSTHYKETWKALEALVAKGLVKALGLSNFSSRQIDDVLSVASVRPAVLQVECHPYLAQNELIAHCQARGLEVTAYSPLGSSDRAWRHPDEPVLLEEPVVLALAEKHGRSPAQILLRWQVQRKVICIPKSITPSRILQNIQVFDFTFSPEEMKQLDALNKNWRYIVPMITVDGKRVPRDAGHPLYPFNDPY
Procedure, shortened: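 Kidneys from Fischer-344 rats of both sexes homogenized in 3 vol 10 mM sodium phosphate buffer; 10,000g supernatant taken through ammonium sulfate fractions at 40%, 50% and 75% saturation. Last pellet redissolved in 10 mM sodium phosphate pH 7.2 with 2.0 mM EDTA and 2.0 mM β-mercaptoethanol, DEAE-treated, stored at −80 °C. Substrate D-glycuronate at 37 °C. NADPH loss read at 340 nm. Five concentrations, triplicate; IC50 by least squares on linear part of log(dose)–response.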

[2] = biological target: Aldo-keto reductase family 1 member B1 (Rattus norvegicus, UniProt P07943); experiment: Inhibition of partially purified Fischer-344 rat lens ALR2 using D,L-glyceraldehyde as substrate assessed as NADPH consumption by spectrophotometry; set-up: species or system Lens of camera-type eye
Procedure, shortened: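 Supernatant brought to 40% ammonium sulfate saturation and spun again; supernatant used directly or kept ≤24 h at −80 °C. Compounds dissolved in 0.2 M NaHCO3. Substrate D,L-glyceraldehyde at 30 °C; NADPH loss at 340 nm. Five concentrations, triplicate; IC50 by least-squares fit of linear log(dose)–response region.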

Row | Compound | Ratio IC50 (Rattus norvegicus) | IC50 [1] | IC50 [2]
1 | O=C(c1ccccc1)c1ccn(-c2cnn(O)c2)c1 | 9.46 | 10.8 µM | 1.14 µM
2 | COc1ccc(C(=O)c2cccn2-c2cnn(O)c2)cc1 | > 6.67 | > 100 µM | 15.1 µM
3 | COc1ccc(C(=O)c2cccn2CC(=O)O)cc1 | > 21.9 | > 100 µM | 4.57 µM
4 | COc1ccc(C(=O)c2ccn(CC(=O)O)c2)cc1 | > 62.4 | > 100 µM | 1.6 µM
5 | O=C(c1ccccc1)c1cccn1-c1cnn(O)c1 | > 7.41 | > 100 µM | 13.5 µM
6 | O=C(O)Cn1cccc1C(=O)c1ccccc1 | > 4.54 | > 100 µM | 22 µM
7 | O=C(c1ccc(-c2ccccc2)cc1)c1cccn1-c1cnn(O)c1 | > 10.2 | > 100 µM | 9.81 µM
8 | O=C(c1ccc(-c2ccccc2)cc1)c1ccn(-c2cnn(O)c2)c1 | 88.9 | 62.1 µM | 0.698 µM
9 | O=C(O)Cn1ccc(C(=O)c2ccc(-c3ccccc3)cc2)c1 | 153 | 52.5 µM | 0.344 µM
10 | COc1ccc(C(=O)c2ccn(-c3cnn(O)c3)c2)cc1 | 11.2 | 10.8 µM | 0.708 µM
11 | O=C(O)Cn1cccc1C(=O)c1ccc(-c2ccccc2)cc1 | > 14.3 | > 100 µM | 7 µM
12 | O=C(O)Cn1ccc(C(=O)c2ccccc2)c1 | > 50.8 | > 100 µM | 

Source: ChEMBL document CHEMBL2413028, “1-Hydroxypyrazole as a bioisostere of the acetic acid moiety in a series of aldose reductase inhibitors” (Bioorg Med Chem, 2013)
